Source: ChEMBL document CHEMBL1649256, “Comparison of assessment of oxygen consumption, Etest, and CLSI M38-A2 broth microdilution methods for evaluation of the susceptibility of Aspergillus fumigatus to posaconazole” (2009)
Values after ≈ are worked out from the molar mass of the structure shown.

What was measured:
Type in all cases: functional
[1] = system: Aspergillus fumigatus; test: Antimicrobial activity against Aspergillus fumigatus isolate 40 by CLSI M38-A2 broth microdilution method
Outline: (§1)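 CLSI M38-A2 broth microdilution with posaconazole. MIC taken as the lowest concentration with no visible growth at 48 h. C. parapsilosis ATCC 22019 and C. krusei ATCC 6258 were included as QC strains in every run.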

[2] = system: Aspergillus fumigatus; test: Antimicrobial activity against Aspergillus fumigatus isolate 50 by CLSI M38-A2 broth microdilution method
[3] = system: Aspergillus fumigatus; test: Antimicrobial activity against Aspergillus fumigatus isolate 17 by CLSI M38-A2 broth microdilution method
Outline: (§2)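 Posaconazole broth microdilution follows CLSI M38-A2. The MIC is the lowest concentration with no visible growth at 48 h. Candida parapsilosis ATCC 22019 and Candida krusei ATCC 6258 were included as QC strains in every run.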

[4] = system: Aspergillus fumigatus; test: Antimicrobial activity against Aspergillus fumigatus isolate 44 by oxygen consumption method
[5] = system: Aspergillus fumigatus; test: Antimicrobial activity against Aspergillus fumigatus isolate 10 by CLSI M38-A2 broth microdilution method; outline: as §2
[6] = system: Aspergillus fumigatus; test: Antimicrobial activity against Aspergillus fumigatus isolate 46 by oxygen consumption method
[7] = system: Aspergillus fumigatus; test: Antimicrobial activity against Aspergillus fumigatus isolate 33 after 24 hrs by Etest; settings: isolate 33, 24 h
Outline: (§3)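 Posaconazole Etest strips on RPMI 1640 agar with 2% glucose, pH 7.0, run per the strip maker's instructions. Incubated at 35°C. MIC read at 24 h and at 48 h, matching the time in each line.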

[8] = system: Aspergillus fumigatus; test: Antimicrobial activity against Aspergillus fumigatus isolate 43 by CLSI M38-A2 broth microdilution method
[9] = system: Aspergillus fumigatus; test: Antimicrobial activity against Aspergillus fumigatus isolate 2 by CLSI M38-A2 broth microdilution method; outline: as §2
[10] = system: Aspergillus fumigatus; test: Antimicrobial activity against Aspergillus fumigatus isolate 3 after 48 hrs by Etest; settings: isolate 3, 48 h
Outline: (§4)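 Etest strips on RPMI 1640 agar with 2% glucose, pH 7.0, run per manufacturer's instructions. Incubated at 35°C; MIC read at 48 h.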

[11] = system: Aspergillus fumigatus; test: Antimicrobial activity against Aspergillus fumigatus isolate 2 after 24 hrs by Etest; settings: isolate 2, 24 h
Outline: (§5)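 Posaconazole Etest strips placed on RPMI 1640 agar with 2% glucose, pH 7.0, and run per the strip maker's instructions. Incubation at 35°C, with the MIC read at 24 h and at 48 h.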

[12] = system: Aspergillus fumigatus; test: Antimicrobial activity against Aspergillus fumigatus isolate 4 by CLSI M38-A2 broth microdilution method; outline: as §1
[13] = system: Aspergillus fumigatus; test: Antimicrobial activity against Aspergillus fumigatus isolate 41 after 48 hrs by Etest; settings: isolate 41, 48 h; outline: as §3
[14] = system: Aspergillus fumigatus; test: Antimicrobial activity against Aspergillus fumigatus isolate 31 by oxygen consumption method
Outline: (§6)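 Conidial suspension in RPMI 1640 broth, 1.5 ml, with two drug concentrations (0.25 and 2 μg/ml). Tubes agitated 12 h at 37°C in a biological oxygen monitor. Available oxygen monitored continuously and quantified to assign the MIC.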

[15] = system: Aspergillus fumigatus; test: Antimicrobial activity against Aspergillus fumigatus isolate 47 by CLSI M38-A2 broth microdilution method
[16] = system: Aspergillus fumigatus; test: Antimicrobial activity against Aspergillus fumigatus isolate 26 after 24 hrs by Etest; settings: isolate 26, 24 h
Outline: (§7)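 Etest strips on RPMI 1640 agar with 2% glucose, pH 7.0, run per manufacturer's instructions. Incubated at 35°C; MIC read at 24 h.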

[17] = system: Aspergillus fumigatus; test: Antimicrobial activity against Aspergillus fumigatus isolate 6 after 24 hrs by Etest; settings: isolate 6, 24 h
[18] = system: Aspergillus fumigatus; test: Antimicrobial activity against Aspergillus fumigatus isolate 23 after 48 hrs by Etest; settings: isolate 23, 48 h; outline: as §4
[19] = system: Aspergillus fumigatus; test: Antimicrobial activity against Aspergillus fumigatus isolate 16 after 48 hrs by Etest; settings: isolate 16, 48 h; outline: as §5
[20] = system: Aspergillus fumigatus; test: Antimicrobial activity against Aspergillus fumigatus isolate 34 by oxygen consumption method
Outline: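 Conidial suspension in RPMI 1640 broth, tested at two posaconazole levels (0.25 and 2 μg/ml). Agitated for 12 h at 37°C in a biological oxygen monitor. MIC derived from continuous monitoring and quantification of the available oxygen.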

[21] = system: Aspergillus fumigatus; test: Antimicrobial activity against Aspergillus fumigatus isolate 30 after 24 hrs by Etest; settings: isolate 30, 24 h; outline: as §7
[22] = system: Aspergillus fumigatus; test: Antimicrobial activity against Aspergillus fumigatus isolate 41 by CLSI M38-A2 broth microdilution method; outline: as §1
[23] = system: Aspergillus fumigatus; test: Antimicrobial activity against Aspergillus fumigatus isolate 21 by oxygen consumption method; outline: as §6
[24] = system: Aspergillus fumigatus; test: Antimicrobial activity against Aspergillus fumigatus isolate 8 after 24 hrs by Etest; settings: isolate 8, 24 h
[25] = system: Aspergillus fumigatus; test: Antimicrobial activity against Aspergillus fumigatus isolate 38 after 48 hrs by Etest; settings: isolate 38, 48 h; outline: as §3
[26] = system: Aspergillus fumigatus; test: Antimicrobial activity against Aspergillus fumigatus isolate 10 after 48 hrs by Etest; settings: isolate 10, 48 h; outline: as §5
[27] = system: Aspergillus fumigatus; test: Antimicrobial activity against Aspergillus fumigatus isolate 19 by CLSI M38-A2 broth microdilution method; outline: as §2
[28] = system: Aspergillus fumigatus; test: Antimicrobial activity against Aspergillus fumigatus isolate 17 after 24 hrs by Etest; settings: isolate 17, 24 h; outline: as §5
[29] = system: Aspergillus fumigatus; test: Antimicrobial activity against Aspergillus fumigatus isolate 45 after 24 hrs by Etest; settings: isolate 45, 24 h
[30] = system: Aspergillus fumigatus; test: Antimicrobial activity against Aspergillus fumigatus isolate 19 after 48 hrs by Etest; settings: isolate 19, 48 h; outline: as §5
[31] = system: Aspergillus fumigatus; test: Antimicrobial activity against Aspergillus fumigatus isolate 8 by CLSI M38-A2 broth microdilution method
[32] = system: Aspergillus fumigatus; test: Antimicrobial activity against Aspergillus fumigatus isolate 42 after 24 hrs by Etest; settings: isolate 42, 24 h; outline: as §3
[33] = system: Aspergillus fumigatus; test: Antimicrobial activity against Aspergillus fumigatus isolate 46 after 24 hrs by Etest; settings: isolate 46, 24 h
[34] = system: Aspergillus fumigatus; test: Antimicrobial activity against Aspergillus fumigatus isolate 12 after 24 hrs by Etest; settings: isolate 12, 24 h; outline: as §5
[35] = system: Aspergillus fumigatus; test: Antimicrobial activity against Aspergillus fumigatus isolate 30 by oxygen consumption method; outline: as §6
[36] = system: Aspergillus fumigatus; test: Antimicrobial activity against Aspergillus fumigatus isolate 5 by oxygen consumption method
[37] = system: Aspergillus fumigatus; test: Antimicrobial activity against Aspergillus fumigatus isolate 13 by CLSI M38-A2 broth microdilution method; outline: as §2
[38] = system: Aspergillus fumigatus; test: Antimicrobial activity against Aspergillus fumigatus isolate 23 by oxygen consumption method; outline: as §6
[39] = system: Aspergillus fumigatus; test: Antimicrobial activity against Aspergillus fumigatus isolate 48 by CLSI M38-A2 broth microdilution method
[40] = system: Aspergillus fumigatus; test: Antimicrobial activity against Aspergillus fumigatus isolate 25 after 24 hrs by Etest; settings: isolate 25, 24 h; outline: as §7
[41] = system: Aspergillus fumigatus; test: Antimicrobial activity against Aspergillus fumigatus isolate 27 by oxygen consumption method; outline: as §6
[42] = system: Aspergillus fumigatus; test: Antimicrobial activity against Aspergillus fumigatus isolate 36 by CLSI M38-A2 broth microdilution method; outline: as §1
[43] = system: Aspergillus fumigatus; test: Antimicrobial activity against Aspergillus fumigatus isolate 10 after 24 hrs by Etest; settings: isolate 10, 24 h; outline: as §5
[44] = system: Aspergillus fumigatus; test: Antimicrobial activity against Aspergillus fumigatus isolate 18 after 48 hrs by Etest; settings: isolate 18, 48 h; outline: as §5
[45] = system: Aspergillus fumigatus; test: Antimicrobial activity against Aspergillus fumigatus isolate 25 by oxygen consumption method; outline: as §6
[46] = system: Aspergillus fumigatus; test: Antimicrobial activity against Aspergillus fumigatus isolate 11 by CLSI M38-A2 broth microdilution method; outline: as §2
[47] = system: Aspergillus fumigatus; test: Antimicrobial activity against Aspergillus fumigatus isolate 9 after 24 hrs by Etest; settings: isolate 9, 24 h
[48] = system: Aspergillus fumigatus; test: Antimicrobial activity against Aspergillus fumigatus isolate 47 after 48 hrs by Etest; settings: isolate 47, 48 h

CC[C@@H]([C@H](C)O)n1ncn(-c2ccc(N3CCN(c4ccc(OC[C@@H]5CO[C@@](Cn6cncn6)(c6ccc(F)cc6F)C5)cc4)CC3)cc2)c1=O [POSACONAZOLE]
MIC [1]: 0.125 µg/mL (≈ 0.178 µM)
MIC [2]: 0.125 µg/mL (≈ 0.178 µM)
MIC [3]: 0.125 µg/mL (≈ 0.178 µM)
MIC [4]: ≤ 0.25 µg/mL
MIC [5]: 0.25 µg/mL (≈ 0.357 µM)
MIC [6]: ≤ 0.25 µg/mL
MIC [7]: 0.25 µg/mL (≈ 0.357 µM)
MIC [8]: 0.125 µg/mL (≈ 0.178 µM)
MIC [9]: 0.5 µg/mL (≈ 0.713 µM)
MIC [10]: 2 µg/mL (≈ 2.85 µM)
MIC [11]: 0.5 µg/mL (≈ 0.713 µM)
MIC [12]: 0.06 µg/mL (≈ 0.0856 µM)
MIC [13]: ≤ 0.03 µg/mL
MIC [14]: ≤ 0.25 µg/mL
MIC [15]: 0.125 µg/mL (≈ 0.178 µM)
MIC [16]: 0.25 µg/mL (≈ 0.357 µM)
MIC [17]: 1 µg/mL (≈ 1.43 µM)
MIC [18]: 0.25 µg/mL (≈ 0.357 µM)
MIC [19]: 0.25 µg/mL (≈ 0.357 µM)
MIC [20]: ≤ 0.25 µg/mL
MIC [21]: 0.5 µg/mL (≈ 0.713 µM)
MIC [22]: 0.06 µg/mL (≈ 0.0856 µM)
MIC [23]: ≤ 0.25 µg/mL
MIC [24]: 0.25 µg/mL (≈ 0.357 µM)
MIC [25]: 0.125 µg/mL (≈ 0.178 µM)
MIC [26]: 0.25 µg/mL (≈ 0.357 µM)
MIC [27]: 0.5 µg/mL (≈ 0.713 µM)
MIC [28]: 0.125 µg/mL (≈ 0.178 µM)
MIC [29]: 0.125 µg/mL (≈ 0.178 µM)
MIC [30]: 0.25 µg/mL (≈ 0.357 µM)
MIC [31]: 0.125 µg/mL (≈ 0.178 µM)
MIC [32]: 0.06 µg/mL (≈ 0.0856 µM)
MIC [33]: 0.125 µg/mL (≈ 0.178 µM)
MIC [34]: 0.25 µg/mL (≈ 0.357 µM)
MIC [35]: ≤ 0.25 µg/mL
MIC [36]: ≥ 0.5 µg/mL
MIC [37]: 0.125 µg/mL (≈ 0.178 µM)
MIC [38]: ≤ 0.25 µg/mL
MIC [39]: 0.125 µg/mL (≈ 0.178 µM)
MIC [40]: 0.25 µg/mL (≈ 0.357 µM)
MIC [41]: ≥ 0.5 µg/mL
MIC [42]: 0.125 µg/mL (≈ 0.178 µM)
MIC [43]: 0.125 µg/mL (≈ 0.178 µM)
MIC [44]: 0.25 µg/mL (≈ 0.357 µM)
MIC [45]: ≤ 0.25 µg/mL
MIC [46]: 0.25 µg/mL (≈ 0.357 µM)
MIC [47]: 0.25 µg/mL (≈ 0.357 µM)
MIC [48]: ≤ 0.03 µg/mL
